From ChEMBL document CHEMBL1124970, “New leupeptin analogues: synthesis and inhibition data” (J Med Chem, 1990)
Where a SMILES comes first, the peptide text is derived from it. [ ]: non-standard residue; d: D form. The star is where a group is joined. Orn = NCCC[C@H](N)C(=O)O; Cbz = O=C(OCc1ccccc1)*

How the values were obtained:
Plasminogen [1] = biological target: T1, Plasminogen (Rattus norvegicus, UniProt Q01177); assay: Evaluated for the inhibition of plasmin.( no inhibition at 400 uM)
Method in brief: (§1)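 Plasmin (0.25 casein units/mL stock, in 50% glycerol/2 mM HCl with 5 g/L carbowax) in 0.5 M Tris pH 8.0 with 0.12 M NaCl, inhibitor added in 1% DMSO/water, 37 °C. D-Val-Leu-Lys p-nitroanilide (3.35 mM stock) added, 1 min incubation, then A405 change followed over 10 min. Four runs at ≥5 inhibitor concentrations; % inhibition vs log[I] gives IC50.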

Serine protease 1 [2] = biological target: T2, Serine protease 1 (Homo sapiens, UniProt P07477); assay: Evaluated for the inhibition of trypsin.(no inhibition at 400 uM)
T2 sequence (P07477 whole entry): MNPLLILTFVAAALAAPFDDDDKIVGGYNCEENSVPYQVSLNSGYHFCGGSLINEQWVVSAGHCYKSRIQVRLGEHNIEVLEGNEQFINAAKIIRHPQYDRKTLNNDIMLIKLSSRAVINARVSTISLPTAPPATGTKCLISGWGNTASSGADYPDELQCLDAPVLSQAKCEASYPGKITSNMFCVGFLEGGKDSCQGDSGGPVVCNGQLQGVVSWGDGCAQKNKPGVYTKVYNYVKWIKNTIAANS
Method in brief: (§2)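 Trypsin (0.01 g/L stock in 0.001 N HCl) in 0.046 M Tris with 0.0115 M CaCl2, pH 8.1, inhibitor in 1% DMSO/water, 37 °C. Tosyl-L-arginine methyl ester (0.01 M stock) added, 2 min incubation, A247 change read over 10 min. Each inhibitor level run four times, five or more levels; IC50 from % inhibition plotted against log concentration.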

Kallikrein-1 = Kallikrein-1 (Homo sapiens, UniProt P06870); assay: Inhibition of Kallikrein proteolytic enzyme
Chain of Kallikrein-1 (P06870 whole entry): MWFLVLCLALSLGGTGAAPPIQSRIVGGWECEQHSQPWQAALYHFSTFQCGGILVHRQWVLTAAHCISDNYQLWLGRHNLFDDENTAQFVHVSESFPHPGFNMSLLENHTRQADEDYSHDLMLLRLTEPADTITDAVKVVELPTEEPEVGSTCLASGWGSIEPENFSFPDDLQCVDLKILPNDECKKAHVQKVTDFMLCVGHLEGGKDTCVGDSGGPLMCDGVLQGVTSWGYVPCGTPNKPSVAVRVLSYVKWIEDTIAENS
Method in brief: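 Human urinary kallikrein (0.3 units/mL stock) at 37 °C in 0.46 M Tris pH 8.0 containing 0.0115 M NaCl, inhibitor in 1% DMSO/water. Benzoylarginine ethyl ester (0.5 mM stock) substrate, 2 min incubation, absorbance change at 253 nm over 10 min. Quadruplicate measurements at ≥5 inhibitor concentrations; IC50 read from % inhibition vs log inhibitor concentration.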

Plasminogen [3] = biological target: T1, Plasminogen; assay: Inhibition of plasmin; method in brief: as §1
Serine protease 1 [4] = biological target: T2, Serine protease 1; assay: Evaluated for the inhibition of trypsin; method in brief: as §2
Plasminogen [5] = biological target: T1, Plasminogen; assay: Evaluated for the inhibition of plasmin.(no inhibition at 400 uM); method in brief: as §1

T1 sequence (Q01177 97-581 limits assumed): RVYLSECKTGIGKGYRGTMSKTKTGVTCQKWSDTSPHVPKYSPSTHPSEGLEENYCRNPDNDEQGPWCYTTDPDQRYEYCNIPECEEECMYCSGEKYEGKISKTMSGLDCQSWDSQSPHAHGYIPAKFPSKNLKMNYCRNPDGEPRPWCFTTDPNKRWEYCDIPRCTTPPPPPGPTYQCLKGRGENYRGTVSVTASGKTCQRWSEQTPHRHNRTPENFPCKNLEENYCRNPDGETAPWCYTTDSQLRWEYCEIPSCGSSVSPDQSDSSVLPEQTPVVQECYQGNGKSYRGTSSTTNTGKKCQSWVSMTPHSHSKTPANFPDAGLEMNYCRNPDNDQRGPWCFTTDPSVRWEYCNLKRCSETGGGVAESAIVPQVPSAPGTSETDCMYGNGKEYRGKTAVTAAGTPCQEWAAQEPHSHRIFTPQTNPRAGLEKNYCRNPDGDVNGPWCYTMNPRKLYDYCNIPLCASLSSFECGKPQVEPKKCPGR
T1 sequence (Q01177 582-812 limits assumed): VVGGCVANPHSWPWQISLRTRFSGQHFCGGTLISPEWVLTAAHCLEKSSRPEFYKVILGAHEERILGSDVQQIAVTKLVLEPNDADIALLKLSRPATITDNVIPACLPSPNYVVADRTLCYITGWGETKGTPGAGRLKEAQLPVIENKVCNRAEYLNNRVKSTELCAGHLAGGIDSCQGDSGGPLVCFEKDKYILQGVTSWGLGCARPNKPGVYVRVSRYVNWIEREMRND

Compound | IC50 (Plasminogen [1]) | IC50 (Serine protease 1 [2]) | IC50 (Kallikrein-1) | IC50 (Plasminogen [3]) | IC50 (Serine protease 1 [4]) | IC50 (Plasminogen [5])
CC(C)C[C@H](NC(=O)OCc1ccccc1)C(=O)N[C@@H](Cc1ccccc1)C(=O)N[C@H](C=O)CCCN (Cbz-Leu-Phe-[Orn]-aldehyde) | > 400 µM | > 400 µM | 82.4 µM | – | – | –
CC(C)C[C@H](NC(=O)OCc1ccccc1)C(=O)N[C@@H](Cc1ccccc1)C(=O)N[C@H](C=O)CCCCN (Cbz-Leu-Phe-Lys-aldehyde) | – | > 400 µM | 20.3 µM | 47 µM | – | –
CC(C)C[C@H](NC(=O)OCc1ccccc1)C(=O)N[C@@H](Cc1ccccc1)C(=O)N[C@H](C=O)CCCN=C(N)N (Cbz-Leu-Phe-Arg-aldehyde) | – | – | 33.3 µM | 79.9 µM | 107 µM | –
CC(C)C[C@H](NC(=O)OCc1ccccc1)C(=O)N[C@@H](CC(C)C)C(=O)N[C@H](C=O)CCCCN (Cbz-Leu-Leu-Lys-aldehyde) | – | – | 19 µM | 184 µM | 196 µM | –
CC(C)C[C@H](NC(=O)OCc1ccccc1)C(=O)N[C@@H](CC(C)C)C(=O)N[C@H](C=O)CCCN (Cbz-Leu-Leu-[Orn]-aldehyde) | – | > 400 µM | 29.3 µM | – | – | > 400 µM
CC(C)C[C@H](NC(=O)OCc1ccccc1)C(=O)N[C@@H](CC(C)C)C(=O)N[C@H](C=O)CCCN=C(N)N | – | – | 36 µM | 128 µM | 164 µM | –
CC(C)C[C@H](NC(=O)[C@H](Cc1ccccc1)NC(=O)OCc1ccccc1)C(=O)N[C@H](C=O)CCCN=C(N)N (Cbz-Phe-Leu-Arg-aldehyde) | – | – | 25.7 µM | 10.2 µM | 45.9 µM | –
CC(C)C[C@H](NC(=O)OCc1ccccc1)C(=O)N[C@H](C(=O)N[C@H](C=O)CCCCN)C(C)C (Cbz-Leu-Val-Lys-aldehyde) | – | > 400 µM | 14.8 µM | 18.5 µM | – | –
CC(C)C[C@H](NC(=O)OCc1ccccc1)C(=O)N[C@H](C(=O)N[C@H](C=O)CCCN=C(N)N)C(C)C (Cbz-Leu-Val-Arg-aldehyde) | – | – | 11.2 µM | 10.2 µM | 81.4 µM | –
CC(C)C[C@H](NC(=O)[C@H](Cc1ccccc1)NC(=O)OCc1ccccc1)C(=O)N[C@H](C=O)CCCCN (Cbz-Phe-Leu-Lys-aldehyde) | – | > 400 µM | 25.6 µM | 8.9 µM | – | –
CC(C)C[C@H](NC(=O)[C@H](Cc1ccccc1)NC(=O)OCc1ccccc1)C(=O)N[C@H](C=O)CCCN (Cbz-Phe-Leu-[Orn]-aldehyde) | – | > 400 µM | 112 µM | 242 µM | – | –
CC(C)C[C@H](NC(=O)OCc1ccccc1)C(=O)N[C@H](C(=O)N[C@H](C=O)CCCN)C(C)C (Cbz-Leu-Val-[Orn]-aldehyde) | – | > 400 µM | 53.8 µM | 432 µM | – | –
